Ecoli WT expand: E. coli BW25113 growth inhibition, expanded screen | AID 710 | growth inhibition, % at 100 µM | OD600 absorbance | 0.15% of 98,000 active;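 active means growth inhibition above about 50% at one test dose, limit read from the data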;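 further: growth measured after 20 h incubation at 37 °C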
PostGolgi ctrl: growth of the yeast control strain, post-Golgi counter-screen. inhibition, % at 10 µM. 5% of 98,000 active. efflux-deficient yeast background strain, growth absorbance A615, 16 h
PostGolgi yeast: growth inhibition of a yeast mutant, post-Golgi transport screen; AID 739; inhibition, % at 10 µM; 0.9% of 98,000 active; post-Golgi transport phenotypic cell assay;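 further: yeast cells grown in 1536-well plates; yeast grown about 18 h at 30C before absorbance read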
tolC growth inh: growth inhibitors of E. coli BW25113 tolC mutant; 2.2% of 65,000 active; growth inhibition, % at 10 µM (by protocol); AID 573; OD615;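 active means growth inhibition at or above a cutoff equal to the mean over every tested compound plus 3 SD, cut at about 60% in these data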;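 further: growth measured after 20 h incubation at 37 °C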
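Doses: one dose of 10 µM final / Material: E. coli BW25113 ΔtolC::kan, tolC deletion mutant strain / Buffer or medium: LB with kanamycin 50 µg/mL / Evaluation: percent growth inhibition / Detection: optical density read at 615 nm / Incubation: 37 °C, 20 h exposure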
Cav32 inh: blocks human Cav3.2 T-type calcium channel; Cav3.2-expressing cells, Fluo-4 calcium fluorescence FDSS; stronger effect = lower value; B-score at 10 µM; 4% of 100,000 active;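 active means single-dose well whose peak fluorescence ratio is a statistical outlier from its plate by either plate-standardised score or position-corrected B-score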
Each line names hits and unclear results; the compound was inactive in the other large screens. Hits are enriched below; roughly 8.4% of the tested compounds scored in any of these assays. Unless noted, no stated cut-off is given here; in the data, active means inhibition above about 30%; inactive means the rest.

COCCCn1c(C)nc2c(c1=O)c1nc3ccccc3nc1n2CCc1ccccc1	none
CC(NC(=S)Nc1ccc(F)cc1)C(c1cccs1)N1CCOCC1 (configuration not stated)	none (no result: Ecoli WT expand, PostGolgi ctrl, PostGolgi yeast, tolC growth inh)
Cc1ccccc1CSc1nnc(-c2cccs2)n1Cc1ccco1	Cav32 inh -6.5 (no result: tolC growth inh)
O=C1CCC([N+](=O)[O-])C(c2cccc(Cl)c2Cl)N1 (configuration not stated)	none (no result: tolC growth inh)
CCOC(=O)c1cnc(SC2CCc3ccccc3C2=O)nc1N (configuration not stated)	none
O=c1ccn(-c2cccc(C(F)(F)F)c2)nc1-c1ccn(-c2ccccc2F)n1	Cav32 inh -8 (no result: tolC growth inh)
O=C1Cc2ccccc2N1c1ccccc1	none (no result: Ecoli WT expand, PostGolgi ctrl, PostGolgi yeast)
N/C(=N\OC(=O)c1ccccc1[N+](=O)[O-])c1cccnc1	none (no result: tolC growth inh)
CC1=NOC(=O)/C1=C\c1ccc(-c2ccc(Cl)cc2Cl)o1	PostGolgi ctrl 35.1, PostGolgi yeast 59.5 (no result: tolC growth inh)
CCn1cc(C(=O)NCc2ccco2)c(=O)c2cc(S(=O)(=O)N3CC(C)CC(C)C3)ccc21 (configuration not stated)	Cav32 inh -8.11
C=CCNC(=S)NNC(=O)c1ccc(OCCCC)cc1	none (no result: Ecoli WT expand, PostGolgi ctrl, PostGolgi yeast, tolC growth inh)
C=CCOc1ccc(Br)cc1/C=N/O	Cav32 inh -3.9 (no result: tolC growth inh)
Cc1cccc2cc(CN(Cc3ccco3)C(=O)Nc3cccc(C#N)c3)c(Cl)nc12	Cav32 inh -4.53 (no result: tolC growth inh)
CN(C(=O)/C(N=Nc1cccc(C(F)(F)F)c1)=C(\O)C(F)(F)F)c1ccccc1	PostGolgi ctrl 38 (no result: tolC growth inh, Cav32 inh)
Cc1cccc(OCC(=O)N/N=C/c2cn[nH]c2-c2ccc(Cl)c(Cl)c2)c1	PostGolgi ctrl 38 (no result: tolC growth inh, Cav32 inh)
Cc1cc(C)nc(SCCC(=O)N(C)C)n1	none
CC1CCc2c(C(=O)Oc3cccc(-n4cnnn4)c3)csc2C1 (configuration not stated)	tolC growth inh 69
CCN(Cc1cc2ccc(C)cc2[nH]c1=O)C(=O)c1ccncc1	PostGolgi ctrl 44
CC(C#N)Sc1nc2ccccc2c(=O)n1-c1ccccc1 (configuration not stated)	none
N#Cc1c(N2CCCC2)nc(N)c2c(N)nc(N3CCCC3)cc12	none
O=C(OCCCCN1C(=O)c2ccccc2C1=O)c1n[nH]c2ccccc12	none
CC(C)(C)N1[C@@H](CC(=O)O)c2cc(C(F)(F)F)ccc2S1(=O)=O	none (no result: Ecoli WT expand, PostGolgi ctrl, PostGolgi yeast, tolC growth inh)
Cc1ccc(-n2nc3c(c2NC(=O)c2c(-c4ccccc4Cl)noc2C)CSC3)cc1	Cav32 inh -6
O=C(c1ccc(CS(=O)(=O)c2cccc(C(F)(F)F)c2)o1)N1CCN(c2ccccn2)CC1	none
Cc1ccc(CNC(=O)C(=O)NCC2OCCN2S(=O)(=O)c2ccc3c(c2)OCCO3)cc1 (configuration not stated)	Cav32 inh -4.5 (no result: Ecoli WT expand, PostGolgi ctrl, PostGolgi yeast, tolC growth inh)
O=S(=O)(CCN(CCS(=O)(=O)C(F)(F)F)CC1CCCO1)C(F)(F)F (configuration not stated)	none
CC1CCc2sc3nc(NCc4ccco4)n4ncnc4c3c2C1 (configuration not stated)	PostGolgi ctrl 63
c1ccc(N2CCCCC2)c(NC2=NCCC2)c1	none
O=C(N1CCOCC1)C1(c2ccccc2)CCCCC1	PostGolgi ctrl 42
CN(C)c1ccc(NC(=O)CSc2nc3ccccc3c(=O)n2C2CCCCC2)cc1	none
COc1cc2c(C(=O)N3CCN(c4ccccc4C)CC3)c(C)oc2cc1Br	PostGolgi ctrl 57 (no result: tolC growth inh)
COCCn1c(SCCCC(=O)c2ccc(Br)cc2)nnc1-c1ccncc1	PostGolgi ctrl 36 (no result: tolC growth inh, Cav32 inh)
COC(=O)c1cccc(NC(=O)C2COc3ccccc3O2)c1 (configuration not stated)	PostGolgi ctrl 39
CCc1ccc(NC(=O)CSc2nc3cc(C(=O)OC)ccc3c(=O)n2CC2CCCO2)cc1 (configuration not stated)	none (no result: tolC growth inh)
Cc1onc(-c2ccccc2Cl)c1C(=O)N1CCN=C1SCc1cccnc1	none
C=CCc1c(C)nc(SC)nc1Nc1ccccc1	Cav32 inh -4 (no result: Ecoli WT expand, PostGolgi ctrl, PostGolgi yeast, tolC growth inh)
CCCCCCCCC[n+]1cccc2c3ccccc3ccc21	Ecoli WT expand 70.0, PostGolgi ctrl 98.3 (no result: tolC growth inh)
O=C(CSc1nnc(-c2ccc(Cl)cc2)n1Cc1ccco1)Nc1ccc2c(c1)OCCO2	none (no result: Ecoli WT expand, PostGolgi ctrl, PostGolgi yeast)
O=C(CN1CCC(n2nnc3cc(F)ccc32)CC1)NCCc1nc2ccccc2[nH]1	none
CCOC(=O)C1=c2/c(=C/c3ccccc3OC)c(N)c(C#N)n2C(=O)C(c2ccccc2OC)S1 (configuration not stated)	none (no result: tolC growth inh, Cav32 inh)
CC(C)C(=O)N(c1cc2sc(=O)oc2c2ccccc12)S(=O)(=O)c1cccs1	PostGolgi ctrl 67 (no result: tolC growth inh)
COc1cc(CNCc2ccccn2)ccc1OCc1ccc(Cl)cc1Cl	PostGolgi ctrl 49 (no result: tolC growth inh)
COC(=O)CN1C(=S)N(c2ccc(Cl)cc2)C(=O)C1CC(=O)Nc1ccc(Cl)cc1 (configuration not stated)	none (no result: tolC growth inh, Cav32 inh)
O=c1[nH]c(=O)n(C2CCCCCC2)c(O)c1C=NCc1ccc(F)cc1	PostGolgi ctrl 50, tolC growth inh 99, Cav32 inh -6.7
